The test system of data set [1] is A-549 cells. Put plainly: Cell cycle effects and total cell number. Particulars: A-549, 24 and 48 h of incubation. The format is cell-based, human. Put shortly: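 A-549 lung adenocarcinoma cells were exposed to a concentration range from under 100 nM to 50 μM for 24 and 48 h. Cells were immunofluorescently imaged for phosphorylated Rb and total DNA content per cell to assign cell-cycle phase and total cell number. IC50 was derived for the reduction in total cell number.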

A short description of data set [2]: In vitro metabolism with rat liver microsomes, LC-MS. The format is in vitro ADME. As to conditions: incubation with rat liver microsomes, phase I. Background: Liver microsomes are vesicles of endoplasmic reticulum, rich in cytochrome P450 enzymes.

SMILES strings stand for the structures.

Regarding `COc1ccc(-c2nc(NN=C3C(=O)Nc4ccc(Br)cc43)c3ccccc3n2)cc1OC` [Compound 7d, 5-Bromo-3-(2-(2-(3,4-dimethoxyphenyl)quinazolin-4-yl) hydrazono)indolin-2-one], the Cell cycle effects entry in data set [1] was “no effects on the tested parameters”. Besides, in data set [2], the “Metabolic reaction (in vitro RLMs metabolites)” value was “demethylation”.
Regarding `CCN(CC)CCNC(=O)c1c(C)[nH]c(/C=C2\C(=O)Nc3ccc(F)cc32)c1C` [Sunitinib, reference compound], the Cell cycle effects entry in data set [1] is recorded as “reduction in the percentage of cells in G1, with corresponding increases in S or G2/M phases”.

These data come from article PMC5557401 (Drug Design, Development and Therapy, 2017).
